# Test results reported in ChEMBL document CHEMBL1122494, “New selenium-75 labeled radiopharmaceuticals: selenonium analogues of dopamine” (J Med Chem, 1983).
# Columns and labels:
# Type in all cases: ADME, organism-based
# Rattus norvegicus [1] = assay: Distribution of Se-75 activity in Brain of female Sprague-Dawley Rat 30 min after iv administration of compound; conditions: in vivo, 0.5 h
# Rattus norvegicus [2] = assay: Distribution of Se-75 activity in Lung of female Sprague-Dawley Rat 30 min after iv administration of compound; conditions: in vivo, 0.5 h
# Summary of the method: (§1)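 Female Sprague-Dawley rats (100-300 g), five per group, got [75Se]selenonium salt in 0.2 mL saline (5-6 μCi) by lateral tail vein. They were killed by cardioectomy under chloroform anesthesia at the stated time. A sample of the large organ was weighed and gamma counted, and counts were converted to % injected dose/g. Values are mean and SEM of five.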
# Rattus norvegicus [3] = assay: Tissue radioactivity ratio in adrenal to Kidney 5 min after Intravenous Injection in rats; conditions: in vivo
# Summary of the method: (§2)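 Same rat biodistribution: female Sprague-Dawley rats (100-300 g), 5-6 μCi [75Se]selenonium salt in 0.2 mL saline iv by tail vein, five per time point, killed by cardioectomy under chloroform. Ratios are tissue-to-tissue quotients of gamma-counted % injected dose per gram in each organ (adrenal, heart, kidney, liver, blood).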
# Rattus norvegicus [4] = assay: Tissue radioactivity ratio in adrenal to blood 120 min after Intravenous Injection in rats; conditions: other tissue, 2 h; summary of the method: as §2
# Rattus norvegicus [5] = assay: Distribution of Se-75 activity in Heart of female Sprague-Dawley Rat 240 min after iv administration compound; conditions: in vivo, 4 h
# Summary of the method: (§3)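 Female Sprague-Dawley rats (100-300 g), five per group, got [75Se]selenonium salt by lateral tail vein: 0.2 mL saline with 5-6 μCi. Groups were killed by cardioectomy under chloroform anesthesia at the set times. The organ was taken intact, rinsed with saline, blotted, weighed and gamma counted. Values are % injected dose/g, mean and SEM of five.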
# Rattus norvegicus [6] = assay: Distribution of Se-75 activity in Lung of female Sprague-Dawley Rat 120 min after iv administration compound; conditions: in vivo, 2 h; summary of the method: as §1
# Rattus norvegicus [7] = assay: Tissue radioactivity ratio in adrenal to blood 5 min after Intravenous Injection in rats; conditions: other tissue; summary of the method: as §2
# Rattus norvegicus [8] = assay: Distribution of Se-75 activity in Brain of female Sprague-Dawley Rat 240 min after iv administration compound; conditions: in vivo, 4 h
# Rattus norvegicus [9] = assay: Distribution of Se-75 activity in Heart of female Sprague-Dawley Rat 120 min after iv administration compound; conditions: in vivo, 2 h; summary of the method: as §3
# Rattus norvegicus [10] = assay: Distribution of Se-75 activity in Kidney of female Sprague-Dawley Rat 240 min after iv administration compound; conditions: in vivo, 4 h; summary of the method: as §3
# Rattus norvegicus [11] = assay: Tissue radioactivity ratio in adrenal to Liver 5 min after Intravenous Injection in rats; conditions: in vivo; summary of the method: as §2
# Rattus norvegicus [12] = assay: Distribution of Se-75 activity in Adrenal of female Sprague-Dawley Rat 15 after iv administration of compound; conditions: in vivo; summary of the method: as §3
# Rattus norvegicus [13] = assay: Distribution of Se-75 activity in Lung of female Sprague-Dawley Rat 240 min after iv administration compound; conditions: in vivo, 4 h; summary of the method: as §1
# Rattus norvegicus [14] = assay: Tissue radioactivity ratio in adrenal to blood 15 min after Intravenous Injection in rats; conditions: other tissue, 0.25 h; summary of the method: as §2
# Rattus norvegicus [15] = assay: Distribution of Se-75 activity in Adrenal of female Sprague-Dawley Rat 240 min after iv administration compound; conditions: in vivo, 4 h; summary of the method: as §3
# Rattus norvegicus [16] = assay: Tissue radioactivity ratio in adrenal to Liver 15 min after Intravenous Injection in rats; conditions: in vivo, 0.25 h; summary of the method: as §2
# Rattus norvegicus [17] = assay: Tissue radioactivity ratio in Heart to Blood 240 min after Intravenous Injection in rats; conditions: other tissue, 4 h; summary of the method: as §2
# Rattus norvegicus [18] = assay: Distribution of Se-75 activity in Adrenal of female Sprague-Dawley Rat 120 min after iv administration compound; conditions: in vivo, 2 h; summary of the method: as §3
# Rattus norvegicus [19] = assay: Distribution of Se-75 activity in Liver of female Sprague-Dawley Rat 60 min after iv administration of dcompound; conditions: in vivo, 1 h; summary of the method: as §1
# Rattus norvegicus [20] = assay: Distribution of Se-75 activity in Kidney of female Sprague-Dawley Rat 120 min after iv administration compound; conditions: in vivo, 2 h; summary of the method: as §3
# Rattus norvegicus [21] = assay: Distribution of Se-75 activity in blood of female Sprague-Dawley Rat 120 min after iv administration of compound; conditions: in vivo, 2 h
# Summary of the method: (§4)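 Tail-vein injection of 5-6 μCi [75Se]selenonium salt in 0.2 mL saline into female Sprague-Dawley rats (100-300 g), five per group. Rats were killed by cardioectomy under chloroform anesthesia at the time point. Radioactivity was gamma counted and expressed as % injected dose/g, mean and SEM of five.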
# Rattus norvegicus [22] = assay: Distribution of Se-75 activity in Brain of female Sprague-Dawley Rat 120 min after iv administration compound; conditions: in vivo, 2 h
# Rattus norvegicus [23] = assay: Distribution of Se-75 activity in Heart of female Sprague-Dawley Rat 5 min after iv administration of compound; conditions: in vivo; summary of the method: as §3
# Rattus norvegicus [24] = assay: Distribution of Se-75 activity in Brain of female Sprague-Dawley Rat 5 min after iv administration of compound; conditions: in vivo
# Rattus norvegicus [25] = assay: Tissue radioactivity ratio in Heart to Blood 120 min after Intravenous Injection in rats; conditions: other tissue, 2 h; summary of the method: as §2
# Rattus norvegicus [26] = assay: Distribution of Se-75 activity in Heart of female Sprague-Dawley Rat 240 min after iv administration of dose 5 uCi/0.2 mL; conditions: in vivo, 4 h; summary of the method: as §3
# Rattus norvegicus [27] = assay: Distribution of Se-75 activity in blood of female Sprague-Dawley Rat 120 min after iv administration compound; conditions: in vivo, 2 h; summary of the method: as §4
# Rattus norvegicus [28] = assay: Distribution of Se-75 activity in Adrenal of female Sprague-Dawley Rat 120 min after iv administration of compound; conditions: in vivo, 2 h; summary of the method: as §3
# Rattus norvegicus [29] = assay: Distribution of Se-75 activity in Heart of female Sprague-Dawley Rat 120 min after iv administration of compound; conditions: in vivo, 2 h; summary of the method: as §3
# Rattus norvegicus [30] = assay: Distribution of Se-75 activity in Brain of female Sprague-Dawley Rat 120 min after iv administration of compound; conditions: in vivo, 2 h
# Rattus norvegicus [31] = assay: Distribution of Se-75 activity in Brain of female Sprague-Dawley Rat 240 min after iv administration of compound; conditions: in vivo, 4 h
# Rattus norvegicus [32] = assay: Distribution of Se-75 activity in Adrenal of female Sprague-Dawley Rat 240 min after iv administration of compound; conditions: in vivo, 4 h; summary of the method: as §3
# Rattus norvegicus [33] = assay: Distribution of Se-75 activity in Liver of female Sprague-Dawley Rat 60 min after iv administration of compound; conditions: in vivo, 1 h; summary of the method: as §1
# Rattus norvegicus [34] = assay: Distribution of Se-75 activity in Kidney of female Sprague-Dawley Rat 240 min after iv administration of compound; conditions: in vivo, 4 h; summary of the method: as §3
# Rattus norvegicus [35] = assay: Distribution of Se-75 activity in Lung of female Sprague-Dawley Rat 120 min after iv administration of compound; conditions: in vivo, 2 h; summary of the method: as §1
# Rattus norvegicus [36] = assay: Distribution of Se-75 activity in Kidney of female Sprague-Dawley Rat 120 min after iv administration of compound; conditions: in vivo, 2 h; summary of the method: as §3
# Rattus norvegicus [37] = assay: Distribution of Se-75 activity in Lung of female Sprague-Dawley Rat 240 min after iv administration of compound; conditions: in vivo, 4 h; summary of the method: as §1
Structure (SMILES),Dose/g (Rattus norvegicus [1]) [%],Dose/g (Rattus norvegicus [2]) [%],Ratio (Rattus norvegicus [3]),Ratio (Rattus norvegicus [4]),Ratio (Rattus norvegicus [7]),Ratio (Rattus norvegicus [11]),Dose/g (Rattus norvegicus [12]) [%],Ratio (Rattus norvegicus [14]),Ratio (Rattus norvegicus [16]),Ratio (Rattus norvegicus [17]),Dose/g (Rattus norvegicus [23]) [%],Dose/g (Rattus norvegicus [24]) [%],Ratio (Rattus norvegicus [25]),further results
COc1ccc(CC[Se+](C)C)cc1OC.[I-],0.02,0.75,0.31,9.25,2.53,0.35,0.88,3.39,0.46,2,2.38,0.03,2.12,Dose/g (Rattus norvegicus [5]): 0.06%; Dose/g (Rattus norvegicus [6]): 0.19%; Dose/g (Rattus norvegicus [8]): 0%; Dose/g (Rattus norvegicus [9]): 0.17%; Dose/g (Rattus norvegicus [10]): 0.16%; Dose/g (Rattus norvegicus [13]): 0.07%; Dose/g (Rattus norvegicus [15]): 0.64%; Dose/g (Rattus norvegicus [18]): 0.74%; Dose/g (Rattus norvegicus [19]): 0.62%; Dose/g (Rattus norvegicus [20]): 0.33%; Dose/g (Rattus norvegicus [21]): 0.08%; Dose/g (Rattus norvegicus [22]): 0.01%
C[Se+](C)CCc1ccc(O)c(O)c1.[Cl-],0.01,0.83,0.29,9.12,2.22,0.42,0.87,2.9,0.43,3.2,2.37,0.02,2.62,Dose/g (Rattus norvegicus [26]): 0.16%; Dose/g (Rattus norvegicus [27]): 0.08%; Dose/g (Rattus norvegicus [28]): 0.73%; Dose/g (Rattus norvegicus [29]): 0.21%; Dose/g (Rattus norvegicus [30]): 0%; Dose/g (Rattus norvegicus [31]): 0%; Dose/g (Rattus norvegicus [32]): 0.59%; Dose/g (Rattus norvegicus [33]): 0.8%; Dose/g (Rattus norvegicus [34]): 0.18%; Dose/g (Rattus norvegicus [35]): 0.2%; Dose/g (Rattus norvegicus [36]): 0.29%; Dose/g (Rattus norvegicus [37]): 0.09%
